Bioassay records from PubChem.
Sampled rows, rich in hits. Any-hit rate of the full collection: about 0.77%.
bIAP activator – bovine intestinal alkaline phosphatase activators, primary screen, biochemical, bovine IAP, CDP-star luminescence; alkaline phosphatase, intestinal [Bos taurus]; actives 0.17% (n = 200,000); activation factor at 20 µM; purified bovine IAP, 30 min; hits give high values; fold of DMSO-control signal, blank-subtracted;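 active means activation factor of 2 or more at 20 µM, a signal rise over negative controls twice the positive control's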
mIAP inh – inhibitors of mouse IAP, primary screen, biochemical, luminescence, uHTS; inhibition, % at 10 µM; purified mouse IAP, CDP-Star luminescence, 30 min; actives 0.2% (n = 330,000);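 active means inhibition of at least 40% at 10 µM in the primary screen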;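 further: plate controls were DMSO with enzyme for no effect and no enzyme wells for full effect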
hIAP inh – human IAP inhibitors, primary screen, biochemical, luminescence, uHTS; actives 0.12% (n = 330,000); purified IAP, CDP-Star luminescence, 30 min; inhibition, % at 10 µM; Intestinal-type alkaline phosphatase (Homo sapiens), P09923; AID 2544, 2010;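 active means inhibition reaching a set limit with compound at 10 µM in the primary screen, cut at about 35% in these data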;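 further: plate controls were DMSO wells with enzyme for no effect and no-enzyme buffer wells for full effect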
Target sequence (P09923 whole entry, looked up): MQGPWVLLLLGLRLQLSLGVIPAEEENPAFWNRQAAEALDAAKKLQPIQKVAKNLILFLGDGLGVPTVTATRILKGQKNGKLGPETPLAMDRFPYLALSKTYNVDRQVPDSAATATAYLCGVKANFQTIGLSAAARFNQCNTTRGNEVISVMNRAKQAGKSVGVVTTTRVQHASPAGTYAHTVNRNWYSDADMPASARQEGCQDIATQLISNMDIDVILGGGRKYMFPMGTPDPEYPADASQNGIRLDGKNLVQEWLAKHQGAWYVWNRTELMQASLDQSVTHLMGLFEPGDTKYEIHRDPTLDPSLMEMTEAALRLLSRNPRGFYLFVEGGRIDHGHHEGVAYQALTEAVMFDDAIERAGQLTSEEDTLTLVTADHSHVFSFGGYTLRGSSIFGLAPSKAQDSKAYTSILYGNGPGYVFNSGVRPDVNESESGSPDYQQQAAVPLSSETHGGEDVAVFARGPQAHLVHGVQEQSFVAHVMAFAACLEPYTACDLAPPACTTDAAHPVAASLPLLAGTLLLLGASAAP
mIAP act – activators of mouse IAP, primary screen, biochemical, luminescence, uHTS | intestinal alkaline phosphatase [Mus musculus] | muIAP, CDP-Star luminescence, 30 min; hits give high values; 1 = vehicle-only enzyme signal, 0 = enzyme-free wells | activation factor at 10 µM | actives 0.24% (n = 330,000) | AID 2805, 2010;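 active means activation factor of at least 2 at 20 µM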
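Assay system: mouse IAP enzyme; reagent: chemiluminescent substrate CDP-Star; dosing: test compounds delivered from DMSO solution; schedule: 30 min at room temperature; measured by: luminescence from enzymatic CDP-Star hydrolysis; controls: DMSO-only wells and no-enzyme negative control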
bIAP inhibitor – bovine intestinal alkaline phosphatase inhibitors, primary screen, selectivity assay for TNAP inhibitor project, biochemical, bovine IAP, CDP-star luminescence; alkaline phosphatase, intestinal [Bos taurus]; purified bovine IAP, 30 min; inhibition, % at 20 µM; 190,000 tested, under 10 active;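 active means over 50% inhibition of intestinal alkaline phosphatase at 20 µM in the single-dose screen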
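test system = bovine IAP enzyme | medium = DEA buffer 100 mM, pH 9.8, with MgCl2 1.0 mM, ZnCl2 0.02 mM | detection = luminescence | dosing = single compound dose of 20 µM, 2% DMSO final | incubation = 30 min reaction at room temperature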
hIAP act – human IAP activators, primary screen, biochemical, luminescence, uHTS; activation factor at 10 µM; purified human IAP, CDP-Star luminescence, 30 min; hits give high values; 1 = vehicle-only enzyme, 0 = enzyme-free background; AID 2524, 2010; Intestinal-type alkaline phosphatase (Homo sapiens), P09923; actives 0.16% (n = 330,000);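 active means activation factor of the enzyme at least 2-fold when tested at 20 µM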
* = called active by the depositor; . = no result given.

SMILES | bIAP activator | mIAP inh | hIAP inh | mIAP act | bIAP inhibitor | hIAP act
Cc1cc(C)n(-c2nc(NCCN(C)C)c3c4c(sc3n2)COC(C)(C)C4)n1 | . | 12 | -10 | 0.88 | . | 1.1
O=C(NCc1ccco1)c1ccc(-c2cccc(Cl)c2)o1 | 1 | 3 | 13 | 0.97 | 5 | 0.87
Cc1cc(NC(=O)Nc2ccccc2F)ccc1Br | 0.9 | -205 | -5 | 3.1* | 6 | 1.1
OC[C@@H]1[C@@H](c2ccc(Cl)cc2)C(c2ccccc2)=NN1c1ccccc1 | . | -105 | . | 2* | . | .
CCn1c(NCc2cc(Br)ccc2NS(=O)(=O)c2ccc(C)cc2)nc2ccccc21 | 1.5 | -110 | -7 | 2.1* | -45 | 1.1
O=C(Nc1cc(Cl)cc(Cl)c1)C(c1ccccc1)N1CCCCC1 (centres undefined) | 1 | -198 | -12 | 3* | 5 | 1.1
COC(=O)C1(C)NC(c2cccc(C)c2)C2C(=O)N(c3ccc(F)cc3)C(=O)C21 (centres undefined) | . | 0 | -5 | 1 | . | 1.1
Cc1ccc(N=Cc2c(O)c3ccccc3oc2=O)c(C)c1 | . | 46* | 14 | 0.54 | . | 0.86
COC(=O)CCC(=O)Nc1ccc(Cl)c(Cl)c1 | 0.8 | 3 | 8 | 0.97 | 16 | 0.92
Cc1noc(C)c1C(=O)Nc1ccc(S(=O)(=O)N2CCC(C)CC2)cc1 | . | 51* | -12 | 0.49 | . | 1.1
CC(C)N1C(=S)SC(C)(C)C1NO (centres undefined) | 2.1* | -2 | 9 | 1 | -112 | 0.91
Cc1cc(C)c(NC(=O)c2ccc(CN3CCc4ccccc4C3)cc2)c(C)c1 | 2.1* | -4 | 7 | 1 | -107 | 0.93
Cc1cc(O)c(CN(C)C)c2c1C(=O)/C(=C/c1ccco1)O2 | . | 18 | -4 | 0.81 | . | 1
Cc1ccc(NC(=S)NC(NC(=O)c2ccccc2)C(Cl)(Cl)Cl)c(C)c1 (centres undefined) | 1.2 | -84 | -6 | 1.8 | -18 | 1.1
CC(C)CCNC(=S)Nc1ccc(Br)cc1 | 1 | -124 | -17 | 2.2* | -4 | 1.2
Cc1ccc(SCc2nc3ccccc3n2CC(=O)Nc2ccccc2)cc1 | 1 | -136 | -3 | 2.4* | 0 | 1
Fc1ccc(CNC(=S)Nc2cccc(C(F)(F)F)c2)cc1 | 1 | -162 | -18 | 2.6* | 2 | 1.2
COc1cccc(/C=N/NC(=O)c2cnccn2)c1 | 2.2* | 5 | 15 | 0.95 | -121 | 0.85
Cc1ccc(NC2=NC3(CCCCC3)N=C(N)N2)c(C)c1 | 3.7* | -14 | -49 | 1.1 | -272 | 1.5
NS(=O)(=O)c1ccc(N2N=C(c3ccccc3)CC2c2ccccc2)cc1 (centres undefined) | 0.9 | -105 | -37 | 2.1* | 12 | 1.4
Cc1ccc(-n2c(-c3ccc(Cl)cc3)n[nH]c2=S)c(C)c1 | . | 4 | 11 | 0.96 | . | 0.89
Cc1oc(S(=O)(=O)N2CCCCC2)cc1NC(=O)Nc1ccc(F)cc1 | . | -106 | -15 | 2.1* | . | 1.2
CCN(C(=O)COC(=O)C1=COCCO1)c1c(N)n(Cc2ccccc2)c(=O)[nH]c1=O | . | 3 | -4 | 0.97 | . | 1
Cc1ccc2nc(C3CCN(CC(=O)Nc4ccc5c(c4)OCCO5)CC3)[nH]c2c1 | 2.1* | -10 | 11 | 1.1 | -113 | 0.89
C[n+]1ccn(CC(=O)c2ccc(Cl)cc2)c1 | 2.5* | 7 | -4 | 0.93 | -148 | 1
SMILES | bIAP activator | mIAP inh | hIAP inh | mIAP act | bIAP inhibitor | hIAP act
O=C(CC1C=Cc2ccccc2N1C(=O)c1ccccc1)c1ccccc1 (centres undefined) | . | 4 | 8 | 0.96 | . | 0.92
FC(F)(F)c1cccc(NC(=S)NCC2COc3ccccc3O2)c1 (centres undefined) | 1.1 | -258 | -13 | 3.6* | -6 | 1.1
C/C(=N\Nc1cccc2cccnc12)c1ccccn1 | 1.2 | 10 | -106 | 0.9 | -17 | 2.1*
CCOc1ccc(NS(=O)(=O)c2ccc3c(c2)N(C(C)=O)CCS3)cc1 | . | -13 | 13 | 1.1 | . | 0.87
Cc1cc(Cl)ccc1NC(=S)NCc1ccccc1Cl | 0.9 | -162 | -10 | 2.6* | 8 | 1.1
Cc1cccc(NC(=S)NCCSc2ccc(Cl)cc2)c1 | 0.6 | -123 | -14 | 2.2* | 40 | 1.1
COc1cc(C)ccc1OCC(=O)Nc1ccc2c(c1)OCO2 | . | -7 | 1 | 1.1 | . | 0.99
COc1nc(N)nc(NC(=O)c2cccs2)c1N=O | . | -1 | -10 | 1 | . | 1.1
Cc1ccc(Cl)c(OCC(=O)Nc2ccc3c(c2)OCCO3)c1 | 0.9 | 4 | 6 | 0.96 | 10 | 0.94
CN(CC(=O)Nc1ccc(Cl)c(S(=O)(=O)N2CCOCC2)c1)C(=O)c1ccc(C#N)cc1 | . | 9 | -1 | 0.91 | . | 1
NC(=S)N/N=C/c1ccccc1O | . | 3 | -65 | 0.97 | . | 1.6
C/C=N/NC(=O)c1cc(Br)ccc1O | 1.2 | 0 | -23 | 1 | -18 | 1.2
Fc1ccccc1NC(=S)NCc1ccc(Cl)cc1 | . | -51 | -12 | 1.5 | . | 1.1
CCOC(=O)c1ccc(N=Nc2c(C)c(C#N)c(O)[nH]c2=O)cc1 | 0.8 | 21 | -29 | 0.79 | 22 | 1.3
FC(F)Sc1ccc(NC(=S)NCC2CCCCC2)cc1 | 0.3 | -228 | 9 | 3.3* | . | 0.91
COc1ccc(CNC(=S)Nc2ccccc2)cc1Cl | . | -40 | -6 | 1.4 | . | 1.1
Cc1cc(S(=O)(=O)NCCCN2CCOCC2)ccc1Br | . | -9 | 10 | 1.1 | . | 0.91
Cc1ccc(NC(=O)c2cc(-c3ccccc3O)n[nH]2)cc1Cl | . | -13 | -56 | 1.1 | . | 1.6
